Measured values published in ChEMBL document CHEMBL1155078, “From phenothiazine to 3-phenyl-1,4-benzothiazine derivatives as inhibitors of the Staphylococcus aureus NorA multidrug efflux pump” (J Med Chem, 2008).
Converted amounts (≈) assume the structure as drawn. The source made the active and inactive calls. The rule behind the calls is not given here.

Key:
[1] = target: T1, Quinolone resistance protein NorA (Staphylococcus aureus) (UniProt P0A0J7); assay: Inhibition of NorA overexpressing Staphylococcus aureus K2378 assessed as fold reduction of ciprofloxacin MIC at 12.5 ug/mL by microdilution technique
T1 sequence (whole entry): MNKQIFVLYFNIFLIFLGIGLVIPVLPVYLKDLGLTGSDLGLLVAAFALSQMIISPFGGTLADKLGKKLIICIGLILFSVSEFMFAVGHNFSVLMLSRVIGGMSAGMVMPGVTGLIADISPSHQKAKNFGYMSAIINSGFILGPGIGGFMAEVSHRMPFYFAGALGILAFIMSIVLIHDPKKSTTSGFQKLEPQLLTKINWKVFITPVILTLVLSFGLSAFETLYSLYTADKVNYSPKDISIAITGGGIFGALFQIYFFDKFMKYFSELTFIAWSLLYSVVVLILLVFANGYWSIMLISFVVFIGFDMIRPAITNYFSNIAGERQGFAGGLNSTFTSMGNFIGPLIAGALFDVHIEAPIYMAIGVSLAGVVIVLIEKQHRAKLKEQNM
Procedure, shortened: (§1)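 Ciprofloxacin MICs were measured in duplicate by broth microdilution following CLSI guidelines. They were determined alone and with scalar dilutions of freshly prepared test compound, which was added at the fixed concentration stated in the line. The result is the fold decrease in the ciprofloxacin MIC when compound is present.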

[2] = target: T1, Quinolone resistance protein NorA (Staphylococcus aureus); assay: Inhibition of NorA overexpressing Staphylococcus aureus K2378 assessed as fold reduction of ciprofloxacin MIC at 6.25 ug/mL by microdilution technique; procedure, shortened: as §1
[3] = target: T1, Quinolone resistance protein NorA (Staphylococcus aureus); assay: Inhibition of NorA overexpressing Staphylococcus aureus K2378 assessed as fold reduction of ciprofloxacin MIC at 25 ug/mL by microdilution technique; procedure, shortened: as §1
Staphylococcus aureus [4] = assay: Antibacterial activity against wild type Staphylococcus aureus ATCC 25923 by microdilution technique; format: functional
Procedure, shortened: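 MICs determined in duplicate by broth microdilution following CLSI guidelines.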

[5] = target: T1, Quinolone resistance protein NorA (Staphylococcus aureus); assay: Inhibition of NorA in Staphylococcus aureus ATCC 25923 assessed as fold reduction of ciprofloxacin MIC at 25 ug/mL by microdilution technique; procedure, shortened: as §1
[6] = target: T1, Quinolone resistance protein NorA (Staphylococcus aureus); assay: Inhibition of NorA pump-mediated ethidium bromide efflux in Staphylococcus aureus K1199B at 50 uM by fluorimetric analysis
Procedure, shortened: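 Loss of ethidium bromide from norA-overexpressing S. aureus SA-1199B measured fluorometrically with test agent at 50 µM. Run in duplicate; read-out is the mean total efflux over a 5 min time course.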

Staphylococcus aureus [7] = assay: Antibacterial activity against Staphylococcus aureus K1199B at 50 uM by microdilution technique; format: functional, organism-based
[8] = target: T1, Quinolone resistance protein NorA (Staphylococcus aureus); assay: Inhibition of NorA deficient Staphylococcus aureus K1902 assessed as fold reduction of ciprofloxacin MIC at 25 ug/mL by microdilution technique
[9] = Lipophilicity, log P of the compound; format: physicochemical; details: octanol/water
Staphylococcus aureus [10] = assay: Antibacterial activity against norA expressing Staphylococcus aureus K1902 by microdilution technique
Staphylococcus aureus [11] = assay: microbe, parasite or virus in culture; details: ATCC 25923
Staphylococcus aureus [12] = assay: Antibacterial activity against norA deficient Staphylococcus aureus K2378 by microdilution technique
[13] = target: T1, Quinolone resistance protein NorA (Staphylococcus aureus); assay: Inhibition of NorA deficient Staphylococcus aureus K1902 assessed as fold reduction of ciprofloxacin MIC at 12.5 ug/mL by microdilution technique

Compound | fold change (FC) [1] | fold change (FC) [2] | fold change (FC) [3] | MIC (Staphylococcus aureus [4]) [µg/mL] | fold change (FC) [5] | inhibition [6] [%] | Activity (Staphylococcus aureus [7]) | fold change (FC) [8] | logP [9] | MIC (Staphylococcus aureus [10]) [µg/mL] | MIC (Staphylococcus aureus [11]) [µg/mL] | MIC (Staphylococcus aureus [12]) [µg/mL] | fold change (FC) [13]
COc1cc(C2=Nc3ccccc3SC2)cc(OC)c1OC | 4 | 2 | 16 | 32 (≈ 101 µM) | 4 | 23.6 | inactive |  |  |  |  |  | 
CN(C)CCCN1c2ccccc2Sc2ccc(Cl)cc21 [CHLORPROMAZINE] |  |  | 8 | 128 (≈ 401 µM) |  | 81 |  | > 4 | 5.2 |  |  |  | 
c1ccc(C2=Nc3ccccc3SC2)cc1 |  |  |  | > 512 | 8 | 0 | inactive |  | 3 |  |  |  | 
COc1cccc(C2=Nc3ccccc3SC2)c1 |  |  | 8 | 64 (≈ 251 µM) | 4 |  |  |  |  |  |  |  | 
COC(=O)[C@H]1[C@H]2C[C@@H]3c4[nH]c5cc(OC)ccc5c4CCN3C[C@H]2C[C@@H](OC(=O)c2cc(OC)c(OC)c(OC)c2)[C@@H]1OC [RESERPINE] |  |  | 4 | 128 (≈ 210 µM) | 2 |  |  | 2 | 4 |  |  |  | 
CSc1ccc(C2CSc3ccccc3N2)cc1 (configuration not stated) | 8 | 8 | 16 | > 128 | > 8 | 28.2 | inactive |  | 4.5 |  |  |  | 
COc1ccc(C2=Nc3ccccc3SC2)cc1OC | 4 | 2 | 16 | 128 (≈ 449 µM) | 4 | 22.8 | inactive | 2 |  |  |  |  | 
Fc1ccc(C2=Nc3ccccc3SC2)cc1 | 2 | 2 | 16 | 64 (≈ 263 µM) | 4 | 0 | inactive | 2 | 3.2 |  |  |  | 
COc1ccccc1C1=Nc2ccccc2SC1 |  |  | 8 | 64 (≈ 251 µM) | 4 | 0 | inactive |  | 2.9 |  |  |  | 
O=S1(=O)C=C(c2ccc(Cl)cc2)Nc2ccccc21 |  |  | 2 | 128 (≈ 439 µM) | 4 |  |  |  |  |  |  |  | 
COc1ccc(C2=Nc3ccccc3SC2)cc1 | 4 | 2 | 16 | > 512 | > 8 | 19.5 | inactive |  | 3.1 |  |  |  | 
O=C(O)c1cn(C2CC2)c2cc(N3CCNCC3)c(F)cc2c1=O [CIPROFLOXACIN] |  |  |  |  |  |  |  |  |  | 0.12 (≈ 0.362 µM) | 0.5 (≈ 1.51 µM) | 2 (≈ 6.04 µM) | 
COc1ccc(C2CSc3ccccc3N2)cc1 (configuration not stated) | 4 | 4 | 8 | > 128 | 2 | 10.4 | inactive |  |  |  |  |  | 
O=[N+]([O-])c1ccc(C2=Nc3ccccc3SC2)cc1 |  |  | 2 | > 128 | 2 | 19.6 | inactive |  |  |  |  |  | 
Clc1ccc(C2=Nc3ccccc3SC2)cc1 |  |  | 4 | 64 (≈ 246 µM) | 4 |  |  | 4 |  |  |  |  | 
CCCOc1ccc(C2=CSc3ccccc3N2C)cc1 |  |  | 4 | > 512 |  | 0 | inactive |  |  |  |  |  | 
O=[N+]([O-])c1ccc(C2=Nc3cc(C(F)(F)F)ccc3SC2)cc1 | 16 | 8 | > 32 | 32 (≈ 94.6 µM) | > 8 | 69.7 | inactive | 2 | 3.9 |  |  |  | 2
CCCOc1ccc(C2=Nc3ccccc3SC2)cc1 |  |  | 4 | 128 (≈ 452 µM) | > 8 | 84.7 | inactive |  | 4 |  |  |  | 
O=S1(=O)C=C(c2ccccc2)Nc2ccccc21 |  |  | 2 | 128 (≈ 497 µM) | 2 |  |  |  |  |  |  |  | 
FC(F)(F)c1ccc2c(c1)N=C(c1ccccc1)CS2 | 16 | 4 | 16 | 32 (≈ 109 µM) | 2 | 8.4 | inactive |  |  |  |  |  | 
Cc1ccc(C2=Nc3ccccc3SC2)cc1 |  |  |  | 64 (≈ 267 µM) | 4 |  |  | 8 |  |  |  |  | 
COc1ccc(C2=Nc3cc(C(F)(F)F)ccc3SC2)cc1 |  |  | 8 | 64 (≈ 198 µM) | 2 |  |  |  |  |  |  |  | 
CC(C)CCOc1ccc(C2=Nc3ccccc3SC2)cc1 |  |  | 2 | > 128 | 4 | 16.9 | inactive |  |  |  |  |  | 
